From ChEMBL document CHEMBL1687776, “Origin and molecular evolution of the determinant of methicillin resistance in staphylococci” (2010)
Converted amounts (≈) assume the structure as drawn.

System: Staphylococcus vitulinus
Experiment: Antibacterial activity against methicillin-resistant mecA-positive Staphylococcus vitulinus SVMP06 by agar dilution method
Assay type: functional
Details: Mammaliicoccus vitulinus
In short: (§1)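 MIC by agar dilution on Mueller-Hinton agar per CLSI guidance; resistance judged against CLSI breakpoints. Strains were animal or food isolates (type strains for S. sciuri subspecies), typed by hsp60 and/or sodA sequencing; mecA homologue carriage checked by PCR with degenerate primers. Agents tested: oxacillin, ampicillin, ceftizoxime, ceftriaxone, cefoxitin.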

Row | SMILES | MIC [µg/mL]
1 | CC1(C)S[C@@H]2[C@H](NC(=O)[C@H](N)c3ccccc3)C(=O)N2[C@H]1C(=O)O [AMPICILLIN] | < 0.063

System: Staphylococcus fleurettii
Experiment: Antibacterial activity against methicillin-resistant mecA-positive Staphylococcus fleurettii SFMP07 by agar dilution method
Assay type: functional
Details: Mammaliicoccus fleurettii
In short: as §1

Row | SMILES | MIC [µg/mL]
2 | CC1(C)S[C@@H]2[C@H](NC(=O)[C@H](N)c3ccccc3)C(=O)N2[C@H]1C(=O)O [AMPICILLIN] | 0.25 (≈ 0.715 µM)

System: Staphylococcus fleurettii
Experiment: Antibacterial activity against methicillin-resistant mecA-positive Staphylococcus fleurettii SFMP02 by agar dilution method
Assay type: functional
Details: Mammaliicoccus fleurettii
In short: as §1

Row | SMILES | MIC [µg/mL]
3 | CC1(C)S[C@@H]2[C@H](NC(=O)[C@H](N)c3ccccc3)C(=O)N2[C@H]1C(=O)O [AMPICILLIN] | 1 (≈ 2.86 µM)

System: Staphylococcus vitulinus
Experiment: Antibacterial activity against mecA-negative Staphylococcus vitulinus SVMN08 by agar dilution method
Assay type: functional
Details: Mammaliicoccus vitulinus
In short: (§2)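 MIC by agar dilution on Mueller-Hinton agar following CLSI guidelines. Resistance was assigned using CLSI breakpoints. Agents tested were oxacillin, ampicillin, ceftizoxime, ceftriaxone and cefoxitin. Strains were from animal or food sources and identified by hsp60 and/or sodA sequencing. mecA absence was assessed by PCR with degenerate primers for mecA and its homologues.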

Row | SMILES | MIC [µg/mL]
4 | CC1(C)S[C@@H]2[C@H](NC(=O)[C@H](N)c3ccccc3)C(=O)N2[C@H]1C(=O)O [AMPICILLIN] | < 0.063

System: Staphylococcus fleurettii
Experiment: Antibacterial activity against methicillin-resistant mecA-positive Staphylococcus fleurettii SFMP05 by agar dilution method
Assay type: functional
Details: Mammaliicoccus fleurettii
In short: as §1

Row | SMILES | MIC [µg/mL]
5 | CC1(C)S[C@@H]2[C@H](NC(=O)[C@H](N)c3ccccc3)C(=O)N2[C@H]1C(=O)O [AMPICILLIN] | 0.25 (≈ 0.715 µM)

System: Staphylococcus vitulinus
Experiment: Antibacterial activity against methicillin-resistant mecA-positive Staphylococcus vitulinus SVMP02 by agar dilution method
Assay type: functional
Details: Mammaliicoccus vitulinus
In short: as §1

Row | SMILES | MIC [µg/mL]
6 | CC1(C)S[C@@H]2[C@H](NC(=O)[C@H](N)c3ccccc3)C(=O)N2[C@H]1C(=O)O [AMPICILLIN] | < 0.063

System: Staphylococcus fleurettii
Experiment: Antibacterial activity against mecA-negative Staphylococcus fleurettii SFMN01 by agar dilution method
Assay type: functional
Details: Mammaliicoccus fleurettii
In short: as §2

Row | SMILES | MIC [µg/mL]
7 | CC1(C)S[C@@H]2[C@H](NC(=O)[C@H](N)c3ccccc3)C(=O)N2[C@H]1C(=O)O [AMPICILLIN] | 0.125 (≈ 0.358 µM)

System: not listed separately
Experiment: Antibacterial activity against methicillin-resistant mecA-positive Staphylococcus sciuri subsp. sciuri ATCC 29062T by agar dilution method
Assay type: functional
Details: Mammaliicoccus sciuri
In short: as §1

Row | SMILES | MIC [µg/mL]
8 | CC1(C)S[C@@H]2[C@H](NC(=O)[C@H](N)c3ccccc3)C(=O)N2[C@H]1C(=O)O [AMPICILLIN] | 0.125 (≈ 0.358 µM)

System: Staphylococcus vitulinus
Experiment: Antibacterial activity against mecA-negative Staphylococcus vitulinus SVMN04 by agar dilution method
Assay type: functional
Details: Mammaliicoccus vitulinus
In short: as §1

Row | SMILES | MIC [µg/mL]
9 | CC1(C)S[C@@H]2[C@H](NC(=O)[C@H](N)c3ccccc3)C(=O)N2[C@H]1C(=O)O [AMPICILLIN] | < 0.063

System: Staphylococcus vitulinus
Experiment: Antibacterial activity against mecA-negative Staphylococcus vitulinus SVMN12 by agar dilution method
Assay type: functional
Details: Mammaliicoccus vitulinus
In short: as §1

Row | SMILES | MIC [µg/mL]
10 | CC1(C)S[C@@H]2[C@H](NC(=O)[C@H](N)c3ccccc3)C(=O)N2[C@H]1C(=O)O [AMPICILLIN] | < 0.063

System: Staphylococcus vitulinus
Experiment: Antibacterial activity against mecA-negative Staphylococcus vitulinus SVMN09 by agar dilution method
Assay type: functional
Details: Mammaliicoccus vitulinus
In short: as §1

Row | SMILES | MIC [µg/mL]
11 | CC1(C)S[C@@H]2[C@H](NC(=O)[C@H](N)c3ccccc3)C(=O)N2[C@H]1C(=O)O [AMPICILLIN] | < 0.063

System: Staphylococcus fleurettii
Experiment: Antibacterial activity against methicillin-resistant mecA-positive Staphylococcus fleurettii SFMP08 by agar dilution method
Assay type: functional
Details: Mammaliicoccus fleurettii
In short: as §1

Row | SMILES | MIC [µg/mL]
12 | CC1(C)S[C@@H]2[C@H](NC(=O)[C@H](N)c3ccccc3)C(=O)N2[C@H]1C(=O)O [AMPICILLIN] | 1 (≈ 2.86 µM)

System: Staphylococcus vitulinus
Experiment: Antibacterial activity against mecA-negative Staphylococcus vitulinus SVMN06 by agar dilution method
Assay type: functional
Details: Mammaliicoccus vitulinus
In short: as §1

Row | SMILES | MIC [µg/mL]
13 | CC1(C)S[C@@H]2[C@H](NC(=O)[C@H](N)c3ccccc3)C(=O)N2[C@H]1C(=O)O [AMPICILLIN] | < 0.063

System: Staphylococcus fleurettii
Experiment: Antibacterial activity against methicillin-resistant mecA-positive Staphylococcus fleurettii SFMP06 by agar dilution method
Assay type: functional
Details: Mammaliicoccus fleurettii
In short: as §1

Row | SMILES | MIC [µg/mL]
14 | CC1(C)S[C@@H]2[C@H](NC(=O)[C@H](N)c3ccccc3)C(=O)N2[C@H]1C(=O)O [AMPICILLIN] | 1 (≈ 2.86 µM)

System: Staphylococcus vitulinus
Experiment: Antibacterial activity against mecA-negative Staphylococcus vitulinus SVMN11 by agar dilution method
Assay type: functional
Details: Mammaliicoccus vitulinus
In short: as §1

Row | SMILES | MIC [µg/mL]
15 | CC1(C)S[C@@H]2[C@H](NC(=O)[C@H](N)c3ccccc3)C(=O)N2[C@H]1C(=O)O [AMPICILLIN] | 0.125 (≈ 0.358 µM)

System: Staphylococcus fleurettii
Experiment: Antibacterial activity against methicillin-resistant mecA-positive Staphylococcus fleurettii SFMP01(CCUG 43834T) by agar dilution method
Assay type: functional
Details: Mammaliicoccus fleurettii
In short: as §1

Row | SMILES | MIC [µg/mL]
16 | CC1(C)S[C@@H]2[C@H](NC(=O)[C@H](N)c3ccccc3)C(=O)N2[C@H]1C(=O)O [AMPICILLIN] | 1 (≈ 2.86 µM)

System: not listed separately
Experiment: Antibacterial activity against methicillin-resistant mecA-positive Staphylococcus sciuri subsp. rodentium ATCC 700061T by agar dilution method
Assay type: functional
Details: Mammaliicoccus sciuri
In short: as §1

Row | SMILES | MIC [µg/mL]
17 | CC1(C)S[C@@H]2[C@H](NC(=O)[C@H](N)c3ccccc3)C(=O)N2[C@H]1C(=O)O [AMPICILLIN] | 0.125 (≈ 0.358 µM)
